Each structure is given as a SMILES string.

Series [1] can be described thus: ^177Lu/^64Cu human blood serum competition. It counts as in vitro ADME. Put shortly:
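Test chelator was labelled with 177Lu or 64Cu in 10 mM NaOAc pH 5.0 for 10 min at ambient temperature. Thawed human serum (750 µL), 300 µL complex and 450 µL PBS were run in triplicate at 37 °C and 550 rpm. Sampling was at 1.5/24 h (177Lu) and 1/20 h (64Cu). Aliquots were PBS-diluted, counted and passed through PD-10 size exclusion, and the PBS eluate was counted as serum-bound. Result is % chelate-bound.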

Series [2] in a line: ^67Ga/^111In mouse serum competition. It counts as in vitro ADME. The following applies: mouse blood serum. The procedure, abridged: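 Test chelator (0.3 mg/mL) was labelled with 67Ga (NaOAc 10 mM, pH 4) or 111In (pH 5) for 10 min at ambient temperature. Complex was added to thawed mouse serum plus PBS in triplicate and held at ambient temperature. Sampling was at 15 min, 1 h and 2 h (67Ga) and 1 and 24 h (111In). Aliquots were diluted to 2.5 mL PBS, counted and loaded on PD-10. The 3.5 mL PBS eluate, holding protein-bound activity, was counted against pre-load activity.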

Series [3] in a line: ^64Cu biodistribution in healthy nude athymic mice. It counts as in vivo, mouse. The following applies: n = 4. The procedure, abridged: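 Healthy nude athymic mice received the HPLC-purified 64Cu complex by tail vein: ~30 µCi (~3 µg) in 200 µL of 2:1 saline:PBS, pH 7. Mice were killed by CO2 at 15 min, 1, 4 and 24 h (n = 4). Organs were rinsed, air-dried 5 min, weighed and gamma-counted. Counts were background- and decay-corrected, calibrated against 64Cu standards and expressed as %ID/g.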

For series [4] the following is noted: 24 h, with both ^177Lu and ^111In; cited from earlier work.

With `O=C(O)CN1CCN(CC(=O)O)CCN(CC(=O)O)CCN(CC(=O)O)CC1` [DOTA, 1,4,7,10-tetraazacyclododecane-1,4,7,10-tetraacetic acid], the “long-term stability (% chelator-bound radiometal)” value in series [1] (20 h, 37 °C, 550 rpm, ^64Cu, n = 3) is reported as 74%.
For `O=C(O)c1cccc(CN(CCN(Cc2cn(Cc3ccccc3)nn2)Cc2cccc(C(=O)O)n2)Cc2cn(Cc3ccccc3)nn2)n1` [H2azapa, N,N′-[1-Benzyl-1,2,3-triazole-4-yl]methyl-N,N′-[6-(carboxy)-pyridin-2-yl]-1,2-diaminoethane], in series [2] (24 h, ^111In complex), the “^111In transchelated by serum proteins” value worked out at 35%. In addition, in series [1] (20 h, 37 °C), the “^64Cu transchelated to serum proteins” value is 2%. Further, the “^177Lu transchelated by serum proteins” value in series [1] (24 h, ^177Lu complex) is reported as 54%. Also, the “organ uptake, heart” value in series [3] (4 h post i.v. injection) was determined as 3.8 % ID/g; in series [3] (24 h post i.v. injection), 3.4 % ID/g.
Regarding `O=C(O)CN(CCN(CC(=O)O)Cc1cccc(C(=O)O)n1)Cc1cccc(C(=O)O)n1` [H4octapa], in series [4], the stable in serum was over 85% and the “transchelated by serum proteins” value is given as under 15%.
Take `O=C([O-])CN(CCN(CC(=O)[O-])CC(=O)[O-])CCN(CC(=O)[O-])CC(=O)[O-].[111In+3].[H+].[H+]` [[^111In(DTPA)]^2−]: in series [2] (1 h, 25 °C, n = 3), the “medium-term stability (% chelator-bound radiometal)” value is reported as 87 (±2) %. For the same compound, in series [2] (24 h, 25 °C, ^111In, n = 3), the “long-term stability (% chelator-bound radiometal)” value is 88 (±2) %.
As for `O=C([O-])CN1CCN(CC(=O)[O-])CCN(CC(=O)[O-])CCN(CC(=O)[O-])CC1.[177Lu+3].[H+]` [[^177Lu(DOTA)]^−], in series [1] (1.5 h, 37 °C, 550 rpm, ^177Lu, n = 3), the “medium-term stability (% chelator-bound radiometal)” value was 87.7 (±0.7) %. The “long-term stability (% chelator-bound radiometal)” value in series [1] (24 h, 37 °C, 550 rpm, ^177Lu, n = 3) was 87 (±2) %.

The record behind these values is publication PMC4968691 (Inorganic chemistry, 2012).
